Assay results reported in ChEMBL document CHEMBL1132449, “Pyrroloquinoxaline derivatives as high-affinity and selective 5-HT(3) receptor agonists: synthesis, further structure-activity relationships, and biological studies” (J Med Chem, 1999).
pEC50, pIC50, pKi: −log10 of the molar value.

What was measured:
NG108-15 [1] = assay: The compound was tested for efficacy against 5-Hydroxytryptamine 3 receptor by measuring [14C]guanidinium uptake on NG108-15 cells; A= agonist; format: functional, cell-based; details: filed as agonist
Method in brief: (§1)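 NG108-15 cells, grown 2 days, were washed in HEPES saline pH 7.4. They were exposed 10 min at 37 °C to buffer (135 mM NaCl, 10 mM guanidinium) with […] [14C]guanidinium, 1 mM 5-HT, […] and/or 8 drug concentrations. Cells were washed in ice-cold choline buffer, dissolved in NaOH and counted by scintillation. Assays run in triplicate.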

[2] = molecular target: Serotonin 3 (5-HT3) receptor; assay: Effective concentration against 5-Hydroxytryptamine 3 receptor by measuring [14C]guanidinium uptake on NG108-15 cells.; format: functional, cell-based
[3] = molecular target: T1, Serotonin 3 (5-HT3) receptor (Rattus norvegicus, UniProt P35563+Q9JJ16); assay: Binding affinity against 5-hydroxytryptamine 3 (5-HT3) receptor from rat cortical homogenate using [3H]zacopride as radioligand
T1 sequence (P35563 whole entry): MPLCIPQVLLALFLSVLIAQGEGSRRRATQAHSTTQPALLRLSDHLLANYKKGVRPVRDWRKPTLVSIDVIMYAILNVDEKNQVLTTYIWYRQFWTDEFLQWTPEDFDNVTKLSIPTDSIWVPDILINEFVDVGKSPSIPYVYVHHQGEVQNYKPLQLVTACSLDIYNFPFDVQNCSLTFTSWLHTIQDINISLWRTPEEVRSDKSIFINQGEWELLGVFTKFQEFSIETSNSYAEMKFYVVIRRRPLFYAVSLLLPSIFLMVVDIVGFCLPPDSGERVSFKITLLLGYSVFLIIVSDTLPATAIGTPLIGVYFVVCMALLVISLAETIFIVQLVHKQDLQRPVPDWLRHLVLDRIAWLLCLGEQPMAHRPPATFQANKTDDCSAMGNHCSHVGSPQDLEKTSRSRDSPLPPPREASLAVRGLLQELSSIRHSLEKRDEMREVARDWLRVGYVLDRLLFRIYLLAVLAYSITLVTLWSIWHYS
T1 sequence (Q9JJ16 whole entry): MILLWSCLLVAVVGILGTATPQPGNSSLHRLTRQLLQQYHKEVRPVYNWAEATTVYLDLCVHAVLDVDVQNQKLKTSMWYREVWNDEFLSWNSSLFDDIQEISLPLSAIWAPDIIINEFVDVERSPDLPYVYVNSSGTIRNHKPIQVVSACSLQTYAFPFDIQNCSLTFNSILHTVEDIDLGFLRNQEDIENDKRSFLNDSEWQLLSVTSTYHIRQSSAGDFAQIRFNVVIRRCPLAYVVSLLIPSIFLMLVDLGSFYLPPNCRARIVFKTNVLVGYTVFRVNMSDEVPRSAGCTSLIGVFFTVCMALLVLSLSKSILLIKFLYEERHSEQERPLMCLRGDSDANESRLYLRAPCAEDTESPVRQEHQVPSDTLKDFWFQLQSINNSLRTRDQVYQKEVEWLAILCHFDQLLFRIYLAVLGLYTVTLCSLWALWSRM
Method in brief: (§2)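 Male rat cortices, stored at -80 °C, were homogenized in ice-cold 25 mM Tris HCl pH 7.4 and spun at 50000g. Membranes were preincubated 10 min at 37 °C, washed, and resuspended with 10 µM pargyline (10 mg tissue/sample). They were incubated with 0.4 nM (final) [3H]zacopride for 30 min at 25 °C, filtered through PEI-treated GF/B and counted. IC50 came from dose-inhibition curves, mean ± SEM of three determinations.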

NG108-15 [4] = assay: The compound was tested for efficacy against 5-Hydroxytryptamine 3 receptor by measuring [14C]guanidinium uptake on NG108-15 cells.; A = Agonist; format: functional, cell-based; details: filed as agonist; method in brief: as §1
[5] = molecular target: T1, Serotonin 3 (5-HT3) receptor; assay: The compound was tested for binding affinity against 5-hydroxytryptamine 3 receptor from NG108-15 cells using [3H]zacopride as radioligand; format: cell-based
Method in brief: (§3)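 NG108-15 cells were grown in DMEM with 10% inactivated FCS plus HAT at 37 °C, 10% CO2, harvested by shaking and pelleted. About 420 000 cells/sample in 50 mM Tris HCl pH 7.5 with 25 mM NaCl were incubated with 0.4 nM (final) [3H]zacopride for 60 min at 25 °C, then filtered and counted. IC50 is mean ± SEM of three determinations.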

[6] = The compound was tested for brain to plasma partition in rat.; format: ADME, organism-based; details: brain and plasma, read-out: AUC ratio
Method in brief: (§4)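 Male CD-COBS rats (175-200 g) received hydrochloride salts in saline i.v. at 5 mg/kg and were killed 60, 120 and 180 min after dosing. Plasma and brain levels were measured by HPLC-UV (254 nm) after liquid-liquid or solid-phase extraction with an internal standard. The ratio is brain-to-plasma AUC_t, 2-3 rats per point.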

[7] = molecular target: T1, Serotonin 3 (5-HT3) receptor; assay: The compound was tested for the binding affinity against 5-hydroxytryptamine 3 receptor using [3H]zacopride as radioligand.; format: protein-complex assay
[8] = molecular target: T2, 5-hydroxytryptamine receptor 2A (Rattus norvegicus, UniProt P14842); assay: The compound was tested for the binding affinity against 5-hydroxytryptamine 2A receptor using [3H]ketanserin as radioligand.
T2 sequence (P14842 whole entry): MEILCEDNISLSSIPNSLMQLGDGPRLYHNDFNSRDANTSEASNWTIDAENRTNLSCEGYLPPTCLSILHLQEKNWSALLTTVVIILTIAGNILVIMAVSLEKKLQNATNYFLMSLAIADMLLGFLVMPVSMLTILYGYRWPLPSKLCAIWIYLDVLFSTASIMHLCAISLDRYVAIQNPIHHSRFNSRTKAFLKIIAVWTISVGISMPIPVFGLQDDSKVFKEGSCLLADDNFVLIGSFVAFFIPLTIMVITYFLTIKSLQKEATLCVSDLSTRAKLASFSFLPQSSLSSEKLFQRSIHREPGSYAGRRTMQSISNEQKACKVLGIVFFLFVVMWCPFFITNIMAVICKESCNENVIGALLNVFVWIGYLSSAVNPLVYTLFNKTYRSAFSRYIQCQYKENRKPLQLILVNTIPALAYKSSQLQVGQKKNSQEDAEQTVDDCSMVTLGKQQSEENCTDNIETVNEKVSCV

[9] = molecular target: T3, 5-hydroxytryptamine receptor 2C (Rattus norvegicus, UniProt P08909); assay: The compound was tested for the binding affinity against 5-hydroxytryptamine 2C receptor using [3H]Mesulergine as radioligand.
T3 sequence (P08909 whole entry): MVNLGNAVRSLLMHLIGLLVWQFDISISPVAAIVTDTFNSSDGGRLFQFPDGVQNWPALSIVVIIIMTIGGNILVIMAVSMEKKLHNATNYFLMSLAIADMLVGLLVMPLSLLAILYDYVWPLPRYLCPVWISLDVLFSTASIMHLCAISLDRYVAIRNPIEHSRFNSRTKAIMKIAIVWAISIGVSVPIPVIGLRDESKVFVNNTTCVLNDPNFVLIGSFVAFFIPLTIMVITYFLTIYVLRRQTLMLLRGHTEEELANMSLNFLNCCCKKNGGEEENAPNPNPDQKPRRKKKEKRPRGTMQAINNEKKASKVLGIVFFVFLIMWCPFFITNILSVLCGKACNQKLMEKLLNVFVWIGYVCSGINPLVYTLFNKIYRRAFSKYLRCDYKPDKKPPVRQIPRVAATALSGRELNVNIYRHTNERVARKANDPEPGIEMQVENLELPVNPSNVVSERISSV

[10] = molecular target: T4, 5-hydroxytryptamine receptor 4 (Cavia porcellus, UniProt O70528); assay: The compound was tested for the binding affinity against 5-hydroxytryptamine 4 receptor using [3H]GR-113808 as radioligand.
T4 sequence (O70528 whole entry): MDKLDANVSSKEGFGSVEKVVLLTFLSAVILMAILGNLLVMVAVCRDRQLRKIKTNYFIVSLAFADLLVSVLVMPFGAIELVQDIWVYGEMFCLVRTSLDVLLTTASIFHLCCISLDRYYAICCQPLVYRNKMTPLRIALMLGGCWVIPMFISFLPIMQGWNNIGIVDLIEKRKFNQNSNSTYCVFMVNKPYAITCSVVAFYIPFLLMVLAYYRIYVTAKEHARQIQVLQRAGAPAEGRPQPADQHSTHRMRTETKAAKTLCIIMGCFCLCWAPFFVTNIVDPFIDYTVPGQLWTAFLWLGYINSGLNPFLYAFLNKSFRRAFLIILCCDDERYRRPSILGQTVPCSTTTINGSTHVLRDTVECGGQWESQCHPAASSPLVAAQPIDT

[11] = molecular target: T5, 5-hydroxytryptamine receptor 1B (Rattus norvegicus, UniProt P28564); assay: The compound was tested for the binding affinity against 5-hydroxytryptamine 1B receptor using [3H]5-HT as radioligand.
T5 sequence (P28564 whole entry): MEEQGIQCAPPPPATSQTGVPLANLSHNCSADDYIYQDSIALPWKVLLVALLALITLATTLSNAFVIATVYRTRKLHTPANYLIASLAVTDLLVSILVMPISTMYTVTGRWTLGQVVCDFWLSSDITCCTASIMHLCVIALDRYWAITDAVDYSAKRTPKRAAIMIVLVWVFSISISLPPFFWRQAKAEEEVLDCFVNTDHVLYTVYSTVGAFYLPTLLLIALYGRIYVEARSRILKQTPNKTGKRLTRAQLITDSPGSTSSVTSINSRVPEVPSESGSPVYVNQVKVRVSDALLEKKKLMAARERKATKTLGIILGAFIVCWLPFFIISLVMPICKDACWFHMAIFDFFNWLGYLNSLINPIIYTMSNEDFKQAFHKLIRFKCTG

[12] = molecular target: T1, Serotonin 3 (5-HT3) receptor; assay: The compound was tested for binding affinity against 5-hydroxytryptamine 3 receptor from rat cortical homogenate using [3H]zacopride as radioligand; not active; method in brief: as §2
[13] = molecular target: T3, 5-hydroxytryptamine receptor 2C; assay: The compound was tested for the binding affinity against 5-hydroxytryptamine 2C receptor using [3H]mesulergine as radioligand
[14] = molecular target: T1, Serotonin 3 (5-HT3) receptor; assay: The compound was tested for binding affinity against 5-hydroxytryptamine 3 receptor from NG108-15 cells (using [3H]zacopride as radioligand); format: cell-based; method in brief: as §3
NG108-15 [15] = assay: The compound was tested for efficacy against 5-Hydroxytryptamine 3 receptor by measuring [14C]guanidinium uptake on NG108-15 cells; PA=Partial agonist; format: functional, cell-based; details: filed as partial agonist; method in brief: as §1
[16] = molecular target: T2, 5-hydroxytryptamine receptor 2A; assay: The compound was tested for the binding affinity against 5-hydroxytryptamine 2A receptor using [3H]ketanserin as radioligand
[17] = molecular target: T1, Serotonin 3 (5-HT3) receptor; assay: The compound was tested for the binding affinity against 5-hydroxytryptamine 3 receptor using [3H]zacopride as radioligand; format: protein-complex assay
[18] = molecular target: T4, 5-hydroxytryptamine receptor 4; assay: The compound was tested for the binding affinity against 5-hydroxytryptamine 4 receptor using [3H]GR-113808 as radioligand
Method in brief: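 Male guinea pig striatal membranes, washed and preincubated at 37 °C, were incubated with 0.1 nM (final) [3H]GR113808 for 30 min at 37 °C.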

[19] = The compound was tested for brain to plasma partition in rat; format: ADME, organism-based; details: brain and plasma, read-out: AUC ratio; method in brief: as §4
[20] = molecular target: T5, 5-hydroxytryptamine receptor 1B; assay: The compound was tested for the binding affinity against 5-hydroxytryptamine 1B receptor using [3H]5-HT as radioligand
[21] = molecular target: T6, 5-hydroxytryptamine receptor 1A (Rattus norvegicus, UniProt P19327); assay: The compound was tested for the binding affinity against 5-hydroxytryptamine 1A receptor using [3H]8-OH-DPAT as radioligand.
T6 sequence (P19327 whole entry): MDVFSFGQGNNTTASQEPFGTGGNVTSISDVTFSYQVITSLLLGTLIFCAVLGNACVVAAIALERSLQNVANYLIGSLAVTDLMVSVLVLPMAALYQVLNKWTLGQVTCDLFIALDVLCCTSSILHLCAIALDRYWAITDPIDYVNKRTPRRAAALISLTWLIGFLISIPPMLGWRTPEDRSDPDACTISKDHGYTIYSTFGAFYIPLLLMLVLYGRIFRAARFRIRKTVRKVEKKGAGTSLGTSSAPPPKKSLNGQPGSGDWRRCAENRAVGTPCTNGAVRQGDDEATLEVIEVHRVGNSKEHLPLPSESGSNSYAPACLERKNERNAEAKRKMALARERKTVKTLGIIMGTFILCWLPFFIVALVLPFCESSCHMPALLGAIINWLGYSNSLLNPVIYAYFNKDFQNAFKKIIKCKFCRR

NG108-15 [22] = assay: The compound was tested for efficacy against 5-Hydroxytryptamine 3 receptor by measuring [14C]guanidinium uptake on NG108-15 cells.; PA=Partial agonist; format: functional, cell-based; details: filed as partial agonist; method in brief: as §1

SMILES | pEC50 [2] | pIC50 [3] | pKi [7] | pKi [8] | pKi [9] | pKi [10] | pKi [11] | pKi [21] | other results
Cc1ccc2c(c1)nc(N1CCN(C)CC1)c1cccn12 | 7.85 | 7.74 |  |  |  |  |  |  | Efficacy (NG108-15 [1]): Agonist
Cc1cccc2nc(N3CCN(C)CC3)c3cccn3c12 | 8.42 | 9.10 | 9.10 | 6.30 | < 5.00 | < 5.00 | 6.40 |  | Efficacy (NG108-15 [4]): Agonist; pIC50 [5]: 9.59; Kp [6]: 9.5
c1ccc(N2CCN(c3nc4ncccc4n4cccc34)CC2)cc1 |  |  |  |  |  |  |  |  | IC50 [12]: Not Active
CN1CCN(c2nc3ncccc3n3cccc23)CC1 | 8.77 |  |  |  |  |  |  | 7.60 | pKi [13]: 6.10; pIC50 [14]: 8.03; Efficacy (NG108-15 [15]): Partial agonist; pKi [16]: < 5.00; pKi [17]: 8.60; pKi [18]: < 5.00; Kp [19]: 4.9; pKi [20]: 7.60
Cc1cccc2nc(N3CCNCC3)c3cccn3c12 | 8.02 | 8.95 | 9.00 | 6.00 | 6.00 | < 5.00 | 6.60 | < 5.00 | Efficacy (NG108-15 [22]): Partial agonist
